From ChEMBL document CHEMBL4725247, “Cytosolic delivery of peptidic STAT3 SH2 domain inhibitors” (Bioorg Med Chem, 2020) come the findings set out here.

The target in data set [1] is Signal transducer and activator of transcription 3 (Homo sapiens) (UniProt P40763). The data set is described as follows: Inhibition of OSM-stimulated STAT3 activity in human U3A cell at 25 uM pretreated for 24 hrs followed by OSM stimulation and measured after 6 hrs by bright Glo-luciferase reporter gene assay. The procedure, abridged:
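STAT3-luc U3A fibrosarcoma reporter cells seeded at 10⁴ cells/well overnight. Pretreated with peptide or vehicle (10 or 25 μM) for 24 h at 37 °C in DMEM + 10% FBS, then stimulated 6 h with OSM 10 ng/mL. Luciferase read by Bright-Glo luminescence. Controls: OSM alone and unstimulated cells.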

A short description of data set [2]: Stability of the compound in DMEM with 10% FBS (fetal bovine serum) at 150 uM measured at 24 hrs by reverse-phase HPLC assay.
A short description of data set [3]: Stability in human HeLa cell lysate assessed as compound remaining at 150 uM measured after 1 hr by reverse-phase HPLC assay. The class given is ADME, subcellular. The following applies: read-out: Stabilty. The procedure, abridged:
(§1)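 Clarified lysate made from HeLa cells lysed on ice for 15 min in 50 mM Tris, 250 mM NaCl, 0.5% IGEPAL CA-630, pH 8.0. Peptide added at 150 μM and held at 37 °C. Peak area normalized to time zero.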

Data set [4] can be described thus: Stability in human HeLa cell lysate assessed as compound remaining at 150 uM measured after 24 hrs by reverse-phase HPLC assay. The class given is ADME, subcellular. The following applies: read-out: Stabilty. Put shortly: as §1
In data set [5] the test system is MDA-MB-468. The data set is described as follows: Cytotoxicity against human MDA-MB-468 cells assessed as cell viability at 25 uM measured after 72 hrs by Celltiter-Glo assay. The class given is functional, cell-based. The procedure, abridged:
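MDA-MB-468 breast cancer cells seeded at 3 × 10³ cells/well overnight, then given peptide or vehicle (10 or 25 μM) and kept at 37 °C for 72 h. Viability read by CellTiter-Glo luminescence.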
Background: Cellular ATP, detected with luciferase, serves as a proxy for viable cell number.

Activity calls are given as the source filed them. The rule behind the calls is not given here. Where a SMILES comes first, the peptide text is derived from it. Bridges are numbered along the chain shown (N, C = ends). Roman numbers before positions name the chains, in order. [ ]: non-standard residue; d: D form. F2Pmp = N[C@@H](Cc1ccc(C(F)(F)P(=O)(O)O)cc1)C(=O)O; pY = N[C@@H](Cc1ccc(OP(=O)(O)O)cc1)C(=O)O; 2Nal = N[C@@H](Cc1ccc2ccccc2c1)C(=O)O; βAla = NCCC(=O)O Some results are limits rather than exact numbers.

Chain of Signal transducer and activator of transcription 3 (Homo sapiens) (P40763 whole entry): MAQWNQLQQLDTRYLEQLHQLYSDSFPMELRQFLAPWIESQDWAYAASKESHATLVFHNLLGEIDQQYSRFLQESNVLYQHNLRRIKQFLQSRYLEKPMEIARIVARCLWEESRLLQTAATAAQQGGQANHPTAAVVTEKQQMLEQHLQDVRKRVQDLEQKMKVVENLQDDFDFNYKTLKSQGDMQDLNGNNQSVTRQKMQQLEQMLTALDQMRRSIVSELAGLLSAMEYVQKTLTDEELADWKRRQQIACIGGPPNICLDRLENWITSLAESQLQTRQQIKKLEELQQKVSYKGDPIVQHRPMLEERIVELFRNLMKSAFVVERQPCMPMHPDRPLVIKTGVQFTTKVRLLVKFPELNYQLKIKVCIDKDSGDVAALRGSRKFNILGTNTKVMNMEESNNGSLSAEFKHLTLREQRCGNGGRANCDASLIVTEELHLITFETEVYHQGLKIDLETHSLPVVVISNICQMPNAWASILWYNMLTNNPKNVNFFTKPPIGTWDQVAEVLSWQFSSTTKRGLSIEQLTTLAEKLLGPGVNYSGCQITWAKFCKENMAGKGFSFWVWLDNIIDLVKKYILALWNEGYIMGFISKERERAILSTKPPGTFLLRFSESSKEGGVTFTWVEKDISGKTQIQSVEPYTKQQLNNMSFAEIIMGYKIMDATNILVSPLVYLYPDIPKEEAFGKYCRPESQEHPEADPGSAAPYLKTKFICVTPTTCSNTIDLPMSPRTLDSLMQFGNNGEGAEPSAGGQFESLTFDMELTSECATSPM

As for `CC(C)C[C@H](NC(=O)[C@H](Cc1ccc(C(F)(F)P(=O)(O)O)cc1)NC(=O)CNC(=O)CCNC(=O)CCNC(=O)CC[C@@H]1NC(=O)[C@@H](CCCNC(=N)N)NC(=O)[C@H](CCCNC(=N)N)NC(=O)[C@@H](CCCNC(=N)N)NC(=O)[C@H](CCCNC(=N)N)NC(=O)[C@H](Cc2ccc3ccccc3c2)NC(=O)[C@@H](Cc2ccccc2)NC(=O)[C@H](Cc2ccccc2)NC1=O)C(=O)N1CCC[C@H]1C(=O)N[C@@H](CCC(N)=O)C(=O)N[C@H](C(=O)N[C@H](C(N)=O)C(C)C)[C@@H](C)O` (I: cyclo(F[dF][2Nal]R[dR]R[dR]E) / II: [βAla][βAla]G[F2Pmp]LPQTV-NH2; amide I:8-II:N), the inhibition result in data set [1] was “inactive”. In addition, the Stabilty entry in data set [2] was “Stable”.
In the case of `CC(C)C[C@H](NC(=O)[C@H](Cc1ccc(OP(=O)(O)O)cc1)NC(=O)CNC(=O)CCNC(=O)CCNC(=O)CC[C@@H]1NC(=O)[C@@H](CCCNC(=N)N)NC(=O)[C@H](CCCNC(=N)N)NC(=O)[C@@H](CCCNC(=N)N)NC(=O)[C@H](CCCNC(=N)N)NC(=O)[C@H](Cc2ccc3ccccc3c2)NC(=O)[C@@H](Cc2ccccc2)NC(=O)[C@H](Cc2ccccc2)NC1=O)C(=O)N1CCC[C@H]1C(=O)N[C@@H](CCC(N)=O)C(=O)N[C@H](C(=O)N[C@H](C(N)=O)C(C)C)[C@@H](C)O` (I: cyclo([2Nal]R[dR]R[dR]EF[dF]) / II: [βAla][βAla]G[pY]LPQTV-NH2; amide I:6-II:N), the inhibition result in data set [1] was “inactive”. Besides, the remaining at 1 h, 150 µM in data set [3] was under 20%. The Stabilty result in data set [2] is reported as “Unstable”.
With `CC(C)C[C@H](NC(=O)[C@H](Cc1ccc(C(F)(F)P(=O)(O)O)cc1)NC(=O)CNC(=O)CCNC(=O)CCNC(=O)CC[C@@H]1NC(=O)[C@@H](CCCNC(=N)N)NC(=O)[C@H](CCCNC(=N)N)NC(=O)[C@@H](CCCNC(=N)N)NC(=O)[C@H](CCCNC(=N)N)NC(=O)[C@H](Cc2ccc3ccccc3c2)NC(=O)[C@@H](Cc2ccccc2)NC(=O)[C@H](Cc2ccccc2)NC1=O)C(=O)N1CCC[C@H]1C(=O)N(C)[C@@H](CCC(N)=O)C(=O)N[C@H](C(=O)N[C@H](C(N)=O)C(C)C)[C@@H](C)O`, the inhibition result in data set [1] is “inactive”. Further, the remaining at 24 h, 150 µM in data set [4] worked out at 100%. Also, in data set [5], the outcome was inactive.
